Like-named read-outs stand apart in the source and are kept apart here.
Experiments:
patch-clamped mast cells = type: cell-based, rat
Outline: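 Peritoneal mast cells from male Wistar rats (300–350 g), Percoll-purified, held in DMEM/F-12 with 2 mM glutamine at 37°C, 5% CO2. Test peptide is delivered through the patch pipette (IS 2 with 100 μM FURA-2 and EGTA buffering). Degranulation is tracked as membrane capacitance rise after patch rupture; delay is taken at 10% capacitance increase. [Ca2+]i is read from 340/380 nm ratios. Mean ± SEM (cells).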

PtX-treated mast cells = settings: non–membrane-penetrating dyes; ref Wiesner et al., manuscript in preparation; cited from earlier work

Q: Which “cells in which SP-induced exocytosis was inhibited” value (patch-clamped mast cells; 1 mM GDPβS applied together with 5 μM SP through the patch pipette) does the source give for `Nc1nc2c(ncn2[C@@H]2O[C@H](COP(=O)(O)OP(O)(O)=S)[C@@H](O)[C@H]2O)c(=O)[nH]1` [GDPβS] here?
A: The value was “four of five”.

Q: For `Nc1nc2c(ncn2[C@@H]2O[C@H](COP(=O)(O)OP(=O)(O)OP(O)(O)=S)[C@@H](O)[C@H]2O)c(=O)[nH]1` [GTPγS], which degranulation rate (patch-clamped mast cells; 2.5–5 μM, n = 25, mean ± SEM) is on record?
A: Its degranulation rate is 0.05 ± 0.005 pF/s.

Q: And the degranulation rate (patch-clamped mast cells; 10–25 μM, n = 16, mean ± SEM)?
A: Its degranulation rate is 0.15 ± 0.03 pF/s.

Q: What about the “shortest time delay, extrapolated to high concentrations” value (patch-clamped mast cells; extrapolation of curves of Fig. 7) of the same compound?
A: The value was “about 20 s”.

Q: What about the “cells in which degranulation occurred” value (patch-clamped mast cells; intracellular application at similar concentrations as SP, IS 1) of the same compound?
A: Its value is 41 of 45.

Q: And the “membrane capacitance increase in degranulating cells” value (patch-clamped mast cells; intracellular application, IS 1, mean ± SEM (SP n = 31))?
A: The value was 2.7 ± 0.1 fold.

Q: For carboxyfluorescein, which “translocation into PtX-treated mast cells” value (PtX-treated mast cells) is on record?
A: The value was “not translocated”.
